# Assay results: ChEMBL document CHEMBL4689842, “EUbOPEN Chemogenomics Library wave 1” (2021)
# “And” between values parts separate entries of the source, which are not always exact repeats. Equal entries are not always repeated.
# System: Fibroblast
# Experiment: Multiplex assay against human fibroblast
# Format: toxicity, cell-based
# Procedure, shortened: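 Four dyes were applied at seeding to live cells: Hoechst33342, BioTracker Green Microtubule Cytoskeleton Dye, MitoTracker Red and Annexin V Alexa Fluor 680. Imaging after compound addition used a CQ1 microscope at 37°C and 5% CO2. CellPathfinder machine-learning gating then sorted cells into Hoechst high-intensity objects or normal cells, normal cells into healthy, pyknosed or fragmented nuclei, and pyknosed cells into mitotic or apoptotic, with tubulin, mitochondrial-mass and membrane-permeability phenotypes given as per cents of healthy-nucleus cells.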
# [1] = 12 h, 1 µM, compound concentration 1 uM, replicate 1
# [2] = 12 h, 1 µM, compound concentration 1 uM, replicate 2
# [3] = 24 h, 1 µM, compound concentration 1 uM, replicate 1
# [4] = 24 h, 1 µM, compound concentration 1 uM, replicate 2
# [5] = 12 h, 10 µM, compound concentration 10 uM, replicate 1
# [6] = 12 h, 10 µM, compound concentration 10 uM, replicate 2
# [7] = 24 h, 10 µM, compound concentration 10 uM, replicate 1
# [8] = 24 h, 10 µM, compound concentration 10 uM, replicate 2
# [9] = 48 h, 1 µM, compound concentration 1 uM, replicate 1
# [10] = 48 h, 1 µM, compound concentration 1 uM, replicate 2
# [11] = 48 h, 10 µM, compound concentration 10 uM, replicate 1
# [12] = 48 h, 10 µM, compound concentration 10 uM, replicate 2
smiles,measurement,setting,value
CC(C)C(=O)Nc1n[nH]c2cc(-c3cccc(NS(=O)(=O)C4CC4)c3)ccc12,Population Apoptotic (%),[1],85% and 80%
same,Population Fragmented Nuclei (%),[1],36% and 25%
same,Population Healthy Nuclei (%),[1],36% and 58%
same,Population Hoechst High Intensity Objects (%),[1],13% and 11%
same,Population Membrane Permeable-Phenotype (%),[1],8% and 7%
same,Population Mitochondria Different-Phenotype (%),[1],0% and 6%
same,Population Mitotic Cells (%),[1],14% and 20%
same,Population Normal (%),[1],86% and 88%
same,Population Pyknosed Nuclei (%),[1],26%
same,Population Tubulin-Different-Phenotype (%),[1],6% and 2%
same,Total Cell Count,[1],151 and 184
same,Population Apoptotic (%),[2],100% and 50%
same,Population Fragmented Nuclei (%),[2],56% and 43%
same,Population Healthy Nuclei (%),[2],38% and 40%
same,Population Hoechst High Intensity Objects (%),[2],34% and 18%
same,Population Normal (%),[2],65% and 81%
same,Population Pyknosed Nuclei (%),[2],6% and 15%
same,Population Tubulin-Different-Phenotype (%),[2],15% and 30%
same,Total Cell Count,[2],76 and 79
same,Population Apoptotic (%),[3],65% and 60%
same,Population Fragmented Nuclei (%),[3],40% and 28%
same,Population Healthy Nuclei (%),[3],42% and 54%
same,Population Hoechst High Intensity Objects (%),[3],8% and 9%
same,Population Membrane Permeable-Phenotype (%),[3],17% and 7%
same,Population Mitochondria Different-Phenotype (%),[3],1% and 2%
same,Population Mitotic Cells (%),[3],34% and 39%
same,Population Normal (%),[3],91% and 90%
same,Population Pyknosed Nuclei (%),[3],17%
same,Population Tubulin-Different-Phenotype (%),[3],8% and 4%
same,Total Cell Count,[3],144 and 207
same,Population Apoptotic (%),[4],42% and 33%
same,Population Fragmented Nuclei (%),[4],47% and 51%
same,Population Healthy Nuclei (%),[4],41% and 36%
same,Population Hoechst High Intensity Objects (%),[4],23% and 22%
same,Population Membrane Permeable-Phenotype (%),[4],15% and 11%
same,Population Mitochondria Different-Phenotype (%),[4],15% and 0%
same,Population Mitotic Cells (%),[4],57% and 66%
same,Population Normal (%),[4],76% and 77%
same,Population Pyknosed Nuclei (%),[4],11% and 12%
same,Population Tubulin-Different-Phenotype (%),[4],11% and 22%
same,Total Cell Count,[4],82 and 63
C=CC(=O)Nc1ccc2ncnc(Nc3ccc(OCc4cccc(F)c4)c(Cl)c3)c2c1.Cc1ccc(S(=O)(=O)O)cc1,Population Apoptotic (%),[1],53%
same,Population Fragmented Nuclei (%),[1],25%
same,Population Healthy Nuclei (%),[1],37%
same,Population Hoechst High Intensity Objects (%),[1],7%
same,Population Membrane Permeable-Phenotype (%),[1],28%
same,Population Mitochondria Different-Phenotype (%),[1],9%
same,Population Mitotic Cells (%),[1],46%
same,Population Normal (%),[1],92%
same,Population Pyknosed Nuclei (%),[1],36%
same,Population Tubulin-Different-Phenotype (%),[1],26%
same,Total Cell Count,[1],120
same,Population Apoptotic (%),[2],50%
same,Population Fragmented Nuclei (%),[2],6%
same,Population Healthy Nuclei (%),[2],84%
same,Population Hoechst High Intensity Objects (%),[2],5%
same,Population Membrane Permeable-Phenotype (%),[2],3%
same,Population Mitotic Cells (%),[2],50%
same,Population Normal (%),[2],94%
same,Population Pyknosed Nuclei (%),[2],8%
same,Population Tubulin-Different-Phenotype (%),[2],29%
same,Total Cell Count,[2],77
same,Population Apoptotic (%),[5],77%
same,Population Fragmented Nuclei (%),[5],27%
same,Population Healthy Nuclei (%),[5],38%
same,Population Hoechst High Intensity Objects (%),[5],15%
same,Population Membrane Permeable-Phenotype (%),[5],15%
same,Population Mitochondria Different-Phenotype (%),[5],7%
same,Population Mitotic Cells (%),[5],22%
same,Population Normal (%),[5],84%
same,Population Pyknosed Nuclei (%),[5],33%
same,Population Tubulin-Different-Phenotype (%),[5],27%
same,Total Cell Count,[5],122
same,Population Apoptotic (%),[6],75%
same,Population Fragmented Nuclei (%),[6],14%
same,Population Healthy Nuclei (%),[6],79%
same,Population Hoechst High Intensity Objects (%),[6],10%
same,Population Membrane Permeable-Phenotype (%),[6],4%
same,Population Mitochondria Different-Phenotype (%),[6],22%
same,Population Mitotic Cells (%),[6],25%
same,Population Normal (%),[6],89%
same,Population Pyknosed Nuclei (%),[6],6%
same,Population Tubulin-Different-Phenotype (%),[6],16%
same,Total Cell Count,[6],69
same,Population Apoptotic (%),[3],65%
same,Population Fragmented Nuclei (%),[3],26%
same,Population Healthy Nuclei (%),[3],42%
same,Population Hoechst High Intensity Objects (%),[3],9%
same,Population Membrane Permeable-Phenotype (%),[3],31%
same,Population Mitochondria Different-Phenotype (%),[3],2%
same,Population Mitotic Cells (%),[3],34%
same,Population Normal (%),[3],90%
same,Population Pyknosed Nuclei (%),[3],31%
same,Population Tubulin-Different-Phenotype (%),[3],40%
same,Total Cell Count,[3],123
same,Population Apoptotic (%),[4],55%
same,Population Fragmented Nuclei (%),[4],4%
same,Population Healthy Nuclei (%),[4],84%
same,Population Hoechst High Intensity Objects (%),[4],5%
same,Population Membrane Permeable-Phenotype (%),[4],2%
same,Population Mitochondria Different-Phenotype (%),[4],8%
same,Population Mitotic Cells (%),[4],44%
same,Population Normal (%),[4],94%
same,Population Pyknosed Nuclei (%),[4],10%
same,Population Tubulin-Different-Phenotype (%),[4],33%
same,Total Cell Count,[4],90
same,Population Apoptotic (%),[7],61%
same,Population Fragmented Nuclei (%),[7],31%
same,Population Healthy Nuclei (%),[7],39%
same,Population Hoechst High Intensity Objects (%),[7],8%
same,Population Membrane Permeable-Phenotype (%),[7],37%
same,Population Mitochondria Different-Phenotype (%),[7],9%
same,Population Mitotic Cells (%),[7],38%
same,Population Normal (%),[7],91%
same,Population Pyknosed Nuclei (%),[7],28%
same,Population Tubulin-Different-Phenotype (%),[7],48%
same,Total Cell Count,[7],118
same,Population Apoptotic (%),[8],53%
same,Population Fragmented Nuclei (%),[8],12%
same,Population Healthy Nuclei (%),[8],69%
same,Population Hoechst High Intensity Objects (%),[8],6%
same,Population Membrane Permeable-Phenotype (%),[8],14%
same,Population Mitochondria Different-Phenotype (%),[8],24%
same,Population Mitotic Cells (%),[8],46%
same,Population Normal (%),[8],93%
same,Population Pyknosed Nuclei (%),[8],18%
same,Population Tubulin-Different-Phenotype (%),[8],32%
same,Total Cell Count,[8],77
same,Population Apoptotic (%),[9],64%
same,Population Fragmented Nuclei (%),[9],34%
same,Population Healthy Nuclei (%),[9],48%
same,Population Hoechst High Intensity Objects (%),[9],8%
same,Population Membrane Permeable-Phenotype (%),[9],28%
same,Population Mitochondria Different-Phenotype (%),[9],0%
same,Population Mitotic Cells (%),[9],35%
same,Population Normal (%),[9],91%
same,Population Pyknosed Nuclei (%),[9],16%
same,Population Tubulin-Different-Phenotype (%),[9],26%
same,Total Cell Count,[9],112
same,Population Apoptotic (%),[10],50%
same,Population Fragmented Nuclei (%),[10],31%
same,Population Healthy Nuclei (%),[10],65%
same,Population Hoechst High Intensity Objects (%),[10],14%
same,Population Membrane Permeable-Phenotype (%),[10],18%
same,Population Mitochondria Different-Phenotype (%),[10],8%
same,Population Mitotic Cells (%),[10],50%
same,Population Normal (%),[10],85%
same,Population Pyknosed Nuclei (%),[10],2%
same,Population Tubulin-Different-Phenotype (%),[10],41%
same,Total Cell Count,[10],106
same,Population Apoptotic (%),[11],81%
same,Population Fragmented Nuclei (%),[11],40%
same,Population Healthy Nuclei (%),[11],50%
same,Population Hoechst High Intensity Objects (%),[11],18%
same,Population Membrane Permeable-Phenotype (%),[11],17%
same,Population Mitochondria Different-Phenotype (%),[11],9%
same,Population Mitotic Cells (%),[11],18%
same,Population Normal (%),[11],81%
same,Population Pyknosed Nuclei (%),[11],8%
same,Population Tubulin-Different-Phenotype (%),[11],49%
same,Total Cell Count,[11],154
same,Population Apoptotic (%),[12],100%
same,Population Fragmented Nuclei (%),[12],22%
same,Population Healthy Nuclei (%),[12],76%
same,Population Hoechst High Intensity Objects (%),[12],11%
same,Population Membrane Permeable-Phenotype (%),[12],12%
same,Population Mitochondria Different-Phenotype (%),[12],3%
same,Population Mitotic Cells (%),[12],0%
same,Population Normal (%),[12],88%
same,Population Pyknosed Nuclei (%),[12],1%
same,Population Tubulin-Different-Phenotype (%),[12],6%
same,Total Cell Count,[12],86
